# High-throughput results deposited in PubChem by several laboratories.
# Most compounds without a hit are left out; they make up all but 3.7% or so of the library.
# EP2 antag – blocks the human prostaglandin E2 receptor EP2; P43116; C6 glioma cells expressing human EP2, cAMP TR-FRET; cells stimulated with saturating PGE2; inhibition, % at 25 µM; 0.52% of 260,000 active;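 active means percent inhibition above 40 after rounding to a whole number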;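 further: rat C6 glioma host cells with rolipram phosphodiesterase inhibitor present; the protocol text gives 20 µM as final concentration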
# GPR7 antag – antagonists of human GPR7 (neuropeptides B/W receptor 1); P48145; GPR7-expressing cells, fluorescence antagonist assay; inhibition, % at 4.4 µM; 1.1% of 290,000 active; in the data active means inhibition above about 16%, passing the limit was not always enough;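 further: cells stimulated with the agonist NPW; 0% = agonist with vehicle and 100% = vehicle without agonist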
# Target sequence (P48145 whole entry, looked up): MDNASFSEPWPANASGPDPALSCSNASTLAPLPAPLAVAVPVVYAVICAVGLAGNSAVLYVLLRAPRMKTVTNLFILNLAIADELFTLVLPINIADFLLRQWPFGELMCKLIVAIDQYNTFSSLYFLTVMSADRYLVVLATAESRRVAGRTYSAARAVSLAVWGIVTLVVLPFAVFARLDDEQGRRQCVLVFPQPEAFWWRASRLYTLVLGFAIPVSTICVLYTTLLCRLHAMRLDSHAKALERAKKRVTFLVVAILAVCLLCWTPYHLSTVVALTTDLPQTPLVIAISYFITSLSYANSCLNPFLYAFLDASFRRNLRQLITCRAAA
# CHO parental Ca – signal in parental CHO cells, OX1R antagonist counter-screen | inhibition, % at 5.6 µM | parental CHO-K1, ATP-induced calcium, Fluo-8 fluorescence | 0.63% of 330,000 active | AID 463079;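 active means inhibition above that plate's mean sample inhibition plus 3 SD, cut at about 26% in these data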;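 further: 0% = ATP-challenged DMSO wells and 100% = DMSO wells without ATP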
#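 Test system: untransfected parental CHO cell line. Compound: one dose, 5.6 µM nominal. Detection: intracellular calcium via Fluo-8 no-wash fluorescent dye. Measure: % inhibition. Benchmarks: ATP-challenged DMSO wells low, unchallenged DMSO wells high.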
# OX1R antag-1 – human HCRTR1 antagonism. 0.43% of 330,000 active. CHO/OX1R cells, Fluo-8 calcium fluorescence, orexin A. inhibition, % at 5 µM. O43613;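 active means inhibition above its plate's threshold, mean inhibition of all tested compounds on the plate plus 3 SD, cut at about 37% in these data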;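 further: 0% = orexin A challenge wells and 100% = SB-334867-A antagonist wells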
# OX1R antag-2 – OX1R (human) antagonism; 1.8% of 330,000 active; inhibition, % at 6.6 µM; OX1R-expressing cells, FRET antagonist read-out; in the data active means inhibition mostly above about 38%, no sharp cut-off; inactive means mostly below about 40%;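 further: 0% = agonist challenge alone and 100% = reference antagonist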
# EP2 mod – modulates human prostaglandin E2 receptor EP2 signaling. 0.83% of 260,000 active. P43116. induction, % at 25 µM. EP2-expressing cells, cAMP HTRF FRET, PGE2 co-stimulation. AID 940;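 active means compounds whose cAMP rise, as percent of the full-agonist control response, exceeds 60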;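 further: rat C6 glioma line stably carrying human EP2 under a CMV promoter; the protocol text gives 20 µM as final concentration; 100% = response of wells given 1 µM PGE2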
# GPR7 antag cf – human GPR7 antagonism, confirmation assay. shares compounds with GPR7 antag. GPR7-expressing cells, calcium fluorescence antagonist mode. inhibition, % at 4.4 µM. 52% of 2,400 active. AID 1952; in the data active means inhibition above about 24%;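 further: stimulated with the GPR7 agonist NPW; 0% = agonist plus vehicle and 100% = vehicle alone without agonist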
# MCHR1 antag – antagonizes human MCHR1, a GPR7 antagonist counter-screen; shares compounds with GPR7 antag; MCHR1-expressing cells, fluorescence antagonist assay; inhibition, % at 4.4 µM; 62% of 2,400 active; in the data active means inhibition above about 22%;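 further: 0% = vehicle with agonist and 100% = vehicle without agonist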
# * marks the source's active call; other numbers are inactive results; nt = not tested or not shown.
SMILES,EP2 antag,GPR7 antag,CHO parental Ca,OX1R antag-1,OX1R antag-2,EP2 mod,GPR7 antag cf,MCHR1 antag
COC(=O)CSc1nnc(-c2ccc(S(=O)(=O)NCc3cccs3)cc2)o1,11,22*,-1,6,0,-28,58*,38*
CC(=O)c1cc(-c2ccccc2)n(CCC(=O)NC2CCC(C)CC2)c1C (stereo unspecified),2,23*,-24,-8,17,-4,5,-5
CC(NCc1ccc(S(N)(=O)=O)cc1)C(=O)Nc1cc([N+](=O)[O-])ccc1Cl (stereo unspecified),8,0,-1,-3,58,-28,nt,nt
O=C(Cc1ccc(Cl)cc1)Nc1ccccc1N1CCN(C(=O)c2ccccc2)CC1,nt,28*,-19,-9,6,nt,36*,51*
Cc1cccc(CN2CCN(c3nc4nonc4nc3NC3CC3)CC2)c1,4,-6,-27,-23,38,-20,nt,nt
O=C(NC(Cc1ccccc1)C(=O)N1CCN(S(=O)(=O)c2ccccc2)CC1)c1ccccc1 (stereo unspecified),nt,22*,-29,-10,23,nt,-8,4
O=C(CSc1n[nH]c(=O)n1C1CC1)Nc1ccc(Cl)cc1Cl,nt,nt,1,-13,-2,nt,nt,nt
CN1CCN(C(=O)CSc2cc(=O)n(C)c3ccccc23)CC1,8,-16,8,3,4,21,nt,nt
CC(C)(CO)NCc1c(OCc2ccc(Cl)cc2)ccc2ccccc12,nt,32*,1,-8,4,nt,27*,15
CC(C)CS(=O)(=O)C1=NN2C(=N)/C(=C\c3ccc(OC(=O)c4ccco4)cc3)C(=O)N=C2S1,nt,43*,-4,-13,5,nt,42*,34*
O=C(NCCc1ccccc1)C1CCN(C2CCN(Cc3ccco3)CC2)CC1,7,-21,8,0,14,-9,nt,nt
CC1CCCN(c2nc3c(c(=O)[nH]2)CN(Cc2ccc4nccnc4c2)CC3)C1 (stereo unspecified),5,nt,nt,nt,nt,-20,nt,nt
O=C(NCc1ccccc1)c1ccc(OCC2CCCO2)cc1 (stereo unspecified),4,2,-4,-11,8,4,nt,nt
CCOc1ccccc1NC(=O)C1CCCN1S(=O)(=O)c1ccc(F)cc1 (stereo unspecified),8,nt,nt,nt,nt,2,nt,nt
CCOC(=O)c1ccc(NC(=O)Nc2ccc(F)cc2)cc1,15,23*,22,1,52*,-3,47*,55*
CC1=NN(C(=O)COc2ccc(C)c(C)c2)C(O)(c2ccc(Cl)cc2)C1 (stereo unspecified),7,0,-26,-25,8,21,nt,nt
Cc1cccc(C(=O)Nc2cccc3cccnc23)c1,nt,-4,nt,nt,nt,nt,nt,nt
O=C(NCCc1ccccc1)C1CCN(Cc2cccc3ccccc23)CC1,nt,28*,-14,3,2,nt,4,10
COc1ccc(-n2c(=O)[nH]c3cc(C(=O)NCCc4ccc(Cl)cc4)ccc3c2=O)cc1OC,13,36*,-3,-2,22,-32,36*,60*
Cc1ccc(SCc2cc(=O)n(C)[nH]2)cc1,6,-10,-1,-30,21,32,nt,nt
Cc1cc(C)c2c(c1)c(C)cc1nnc(SCC(=O)Nc3ccccc3C(F)(F)F)n12,14,nt,nt,nt,nt,13,nt,nt
Cc1ccccc1C(=O)Nc1ccc2c(c1)CCCN2C(=O)c1cccs1,nt,25*,-16,-14,20,nt,16,35*
COc1ccc(OC)c(N/C=C2/CCCCC2=O)c1,7,-13,-7,-10,12,18,nt,nt
Cc1nn(-c2ccccc2)c2sc(C(=O)N(CC(=O)NC3CCCC3)Cc3ccco3)cc12,17,6,nt,nt,nt,5,nt,nt
c1ccc(-c2ccc(OCCCNC3CCCC3)cc2)cc1,1,21*,-1,-7,1,-55,23,21
SMILES,EP2 antag,GPR7 antag,CHO parental Ca,OX1R antag-1,OX1R antag-2,EP2 mod,GPR7 antag cf,MCHR1 antag
CCCCn1c(=N)n(CC(O)COc2ccc(C)cc2)c2ccccc21 (stereo unspecified),4,36*,-2,-18,9,-7,28*,39*
O=c1c2ccccc2nc2n1CC/C2=C\c1ccccc1[N+](=O)[O-],18,6,nt,nt,nt,15,nt,nt
CCCc1cc(C(=O)Nc2ccc(F)c(Cl)c2)no1,nt,29*,7,-1,33,nt,33*,30*
CCn1c(=N)c(C(=O)NC)cc2c(=O)n3cccc(C)c3nc21,nt,nt,nt,nt,nt,-25,nt,nt
O=C(Nc1nc(-c2ccco2)c(-c2ccco2)s1)C1CCC1,12,-3,-22,-19,58,-66,nt,nt
O=C(Nc1cccc(-c2cn3cccnc3n2)c1)c1cccs1,6,0,-8,-1,15,-10,nt,nt
Cc1ccc(OCCOC(=O)c2cc(S(=O)(=O)N3CCCCC3)ccc2N2CCOCC2)cc1,nt,nt,13,35,10,nt,nt,nt
Cc1cc(C)c2sc(N(CCCN(C)C)C(=O)CN3C(=O)c4ccccc4C3=O)nc2c1,6,-4,-3,-20,4,-47,nt,nt
C=CCc1cc(OC)ccc1OCCOCCC(C(=O)OCC)C(=O)OCC,7,-11,-18,-35,6,41,nt,nt
CCNc1ccc(S(=O)(=O)NCCN(C)C)cc1[N+](=O)[O-],9,-13,4,-1,28,30,nt,nt
Cc1ccc(SCC(=O)Nc2ccc(N3CCN(C)CC3)c(F)c2)c(C)c1,8,38*,-22,-15,4,-49,3,10
O=C(Nc1nnc(C(F)(F)F)s1)c1ccccc1F,8,nt,nt,nt,nt,-74,nt,nt
CN1CCN(C(=O)/C(=C/c2ccc(F)cc2)NC(=O)c2ccccc2)CC1,nt,-19,5,0,5,nt,nt,nt
O=C(Nc1ccccc1)Nc1ccc(Cl)c([N+](=O)[O-])c1,16,26*,10,5,33,-85,58*,65*
CN1CCN(c2ccc(Cl)cc2NC(=O)c2cccc(S(=O)(=O)N(C)C)c2)CC1,6,24*,-19,-30,6,-27,16,13
COCCn1c(=O)c2ccccc2c2ccccc2c1=O,4,-12,-1,-5,18,3,nt,nt
O=C(Nc1cc(C(F)(F)F)ccc1Cl)c1ccc(NC(=O)C(F)(F)F)cc1,7,-7,-5,-14,8,17,nt,nt
Cc1nonc1OCCNCCNc1ccc([N+](=O)[O-])cc1Cl,5,25*,-5,-19,34,-58,12,11
O=c1[nH]c2ccccc2c(O)c1Cc1ccccc1,11,22*,-1,3,21,-2,0,-4
